Series [1] relates to Actinomyces naeslundii. In words: Photodynamic inactivation of Actinomyces naeslundii T14V assessed as reduction of log10 CFU at 1 to 250 uM preincubated for 10 secs followed by irradiation with 50 j/cm'2 for 40 secs measured after 48 hrs by agar plating method. It counts as functional, organism-based. Summed up:
(§1)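 A. naeslundii T14V grown overnight at 37 °C, shaken, aerobically in BHI broth. Harvested at stationary phase, resuspended in PBS to 10^7–10^8 bacteria/mL (OD600). Mixed 1:1 with PS (final 0–250 µM) or water, 10 s incubation, then blue photopolymerizer light (1260 ± 50 mW/cm2) or dark. Tenfold dilutions plated on blood agar, aerobic 37 °C 48 h, CFU counted; medians of three independent experiments in triplicate.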

The subject of series [2] is Enterococcus faecalis. The experiment in a line: Toxicity in Enterococcus faecalis ATCC 29212 assessed as reduction of log10 CFU at 1 to 250 uM incubated for 10 secs under dark condition measured after 24 hrs by agar plating method. The following applies: in vivo. The format is organism-based. An outline of the steps:
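Dark controls. Overnight BHI cultures (EF, SM, AN aerobic; AA anaerobic; 37 °C) were washed into PBS at 10^7–10^8 cells/mL. They were mixed 1:1 with photosensitizer at final 0–250 µM and incubated 10 s, 7.5 min or 15 min, then kept in the dark for 20, 40 or 120 s. Tenfold dilutions were plated: EF on Mueller-Hinton agar, aerobic 24 h; SM on BHI agar, aerobic 48 h; AN on blood agar, aerobic 48 h; AA on BHI agar, anaerobic 48 h; all at 37 °C. CFU were compared with untreated controls; medians of three independent experiments in triplicate.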

Series [3] concerns Enterococcus faecalis. The experiment in a line: Photodynamic inactivation of Enterococcus faecalis ATCC 29212 assessed as reduction of log10 CFU at 1 to 250 uM preincubated for 10 secs followed by irradiation with 150 j/cm'2 for 120 secs measured after 24 hrs by agar plating method. It counts as functional, organism-based. An outline of the steps:
(§2)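 E. faecalis ATCC 29212, aerobic overnight BHI culture at 37 °C, was harvested at stationary phase and suspended in PBS at 10^7–10^8 bacteria/mL. It was mixed 1:1 with PS to 0–250 µM final, held 10 s, then illuminated (1260 ± 50 mW/cm2) or kept dark. Dilutions were plated on Mueller-Hinton agar, aerobic 37 °C 24 h, CFU counted. Medians of three independent triplicate experiments, referred to untreated controls.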

In series [4] the test system is Streptococcus mutans. The experiment in a line: Photodynamic inactivation of Streptococcus mutans ATCC 25175 assessed as reduction of log10 CFU at 1 to 250 uM preincubated for 10 secs followed by irradiation with 50 j/cm'2 for 40 secs measured after 48 hrs by agar plating method. The format is functional.
The test system of series [5] is Enterococcus faecalis. The experiment in a line: Photodynamic inactivation of Enterococcus faecalis ATCC 29212 assessed as reduction of log10 CFU at 1 to 250 uM preincubated for 10 secs followed by irradiation with 25 j/cm'2 for 20 secs measured after 24 hrs by agar plating method. It counts as functional, organism-based. Summed up:
as §2

The nature of series [6]: Stability of the compound in acidic medium at 60 uM at pH 2 after 5 to 30 mins by UV-vis spectra analysis. The format is physicochemical. The following applies: buffer, pH 2, 60 µM. Summed up: (§3)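 UV-Vis absorption spectra recorded in buffer solutions at different pH values after 5 and 30 min incubation.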
Series [7] is described as follows: Stability of the compound in basic medium at 60 uM at pH > 9 after 5 to 30 mins by UV-vis spectra analysis. It counts as physicochemical. Summed up:
as §3

Series [8] concerns Aggregatibacter actinomycetemcomitans. The experiment in a line: Photodynamic inactivation of Aggregatibacter actinomycetemcomitans ATCC 43718 assessed as reduction of log10 CFU at 1 to 250 uM incubated prior to irradiation with 50 j/cm'2 for 40 secs measured after 48 hrs by agar plating method. It counts as functional. The note with it: Y4. An outline of the steps: (§4)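 A. actinomycetemcomitans ATCC 43718 cultured overnight in BHI broth under anaerobic conditions, 37 °C with shaking. Stationary-phase cells were spun down, taken up in PBS to 10^7–10^8/mL, and combined 1:1 with PS (final 0–250 µM) or water. After 10 s they were irradiated at 1260 ± 50 mW/cm2 or kept dark. Serial dilutions went onto BHI agar, incubated anaerobically at 37 °C for 48 h, and CFU were scored. Results are medians from 3 experiments × triplicate versus untreated controls.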

For series [9] the test system is unchanged. The experiment in a line: Photodynamic inactivation of Aggregatibacter actinomycetemcomitans ATCC 43718 assessed as reduction of log10 CFU at 1 to 250 uM incubated prior to irradiation with 25 j/cm'2 for 20 secs measured after 48 hrs by agar plating method. It counts as functional. The following applies: Y4. Summed up: as §4
The subject of series [10] is Streptococcus mutans. In words: Photodynamic inactivation of Streptococcus mutans ATCC 25175 assessed as reduction of log10 CFU at 100 uM incubated prior to irradiation with 50 j/cm'2 for 40 secs measured after 48 hrs by agar plating method (reference value: <1 no unit). The format is functional.
Series [11] concerns Streptococcus mutans. In words: Photodynamic inactivation of Streptococcus mutans ATCC 25175 assessed as reduction of log10 CFU at 1 uM incubated prior to irradiation with 150 j/cm'2 for 120 secs measured after 48 hrs by agar plating method (reference value: <1 no unit). It counts as functional.
The subject of series [12] is Aggregatibacter actinomycetemcomitans. In words: Photodynamic inactivation of Aggregatibacter actinomycetemcomitans ATCC 43718 assessed as reduction of log10 CFU at 1 uM incubated prior to irradiation with 25 j/cm'2 for 20 secs measured after 48 hrs by agar plating method relative to control. The format is functional, Y4. An outline of the steps: as §4
Series [13] has as its system Streptococcus mutans. In words: Photodynamic inactivation of Streptococcus mutans ATCC 25175 assessed as reduction of log10 CFU at 10 uM incubated prior to irradiation with 25 j/cm'2 for 20 secs measured after 48 hrs by agar plating method (reference value: <1 no unit). The format is functional.
Series [14] has as its system Aggregatibacter actinomycetemcomitans. The experiment in a line: Photodynamic inactivation of Aggregatibacter actinomycetemcomitans ATCC 43718 assessed as reduction of log10 CFU at 1 uM incubated prior to irradiation with 50 j/cm'2 for 40 secs measured after 48 hrs by agar plating method (reference value: <1 no unit). It counts as functional, Y4. An outline of the steps:
as §4

In series [15] the test system is Streptococcus mutans. In words: Photodynamic inactivation of Streptococcus mutans ATCC 25175 assessed as reduction of log10 CFU at 10 uM incubated prior to irradiation with 150 j/cm'2 for 120 secs measured after 48 hrs by agar plating method (reference value: <1 no unit). The format is functional.
For series [16], the system named is Aggregatibacter actinomycetemcomitans. In words: Photodynamic inactivation of Aggregatibacter actinomycetemcomitans ATCC 43718 assessed as reduction of log10 CFU at 5 uM incubated prior to irradiation with 50 j/cm'2 for 40 secs measured after 48 hrs by agar plating method (reference value: <1 no unit). It counts as functional, Y4. An outline of the steps: as §4

In series [17] the test system is Actinomyces naeslundii. The experiment in a line: Photodynamic inactivation of Actinomyces naeslundii T14V assessed as reduction of log10 CFU at 5 uM incubated prior to irradiation with 50 j/cm'2 for 40 secs measured after 48 hrs by agar plating method (reference value: <1 no unit). It counts as functional. An outline of the steps: as §1
In series [18] the test system is Actinomyces naeslundii. In words: Photodynamic inactivation of Actinomyces naeslundii T14V assessed as reduction of log10 CFU at 100 uM incubated prior to irradiation with 150 j/cm'2 for 120 secs measured after 48 hrs by agar plating method (reference value: <1 no unit). It counts as functional. Summed up:
as §1

The subject of series [19] is Aggregatibacter actinomycetemcomitans. In words: Photodynamic inactivation of Aggregatibacter actinomycetemcomitans ATCC 43718 assessed as reduction of log10 CFU at 10 uM incubated prior to irradiation with 50 j/cm'2 for 40 secs measured after 48 hrs by agar plating method (reference value: <1 no unit). It counts as functional, Y4. Summed up: as §4

Each structure is given as a SMILES string. Calls of active or inactive are those of the source. The calls are words filed in the database; no cut-off is given here.

As to `C[N+](C)(C)CC1=Cc2cccc3cccc(c23)C1=O.[Cl-]`, the outcome (in the series with Actinomyces naeslundii [1]; in the series on Enterococcus faecalis [3]; with Streptococcus mutans [4]; with Enterococcus faecalis [5]; in [8]; in [9]) was Active. Further, the Activity entry in the series on Enterococcus faecalis [2] is on record as “Non-toxic”. The Stability result in series [6] is on record as “Stable”; in [7] it was “Unstable”.

For the compound `O=C1C(C[n+]2ccccc2)=Cc2cccc3cccc1c23.[Cl-]`, the log10cfu was more than 6 with Streptococcus mutans [10]; less than 3 in the series on Streptococcus mutans [11]; less than 3 in series [12]; less than 3 in the series with Streptococcus mutans [13]; less than 3 in [14]; more than 6 in the series with Streptococcus mutans [15]. In addition, the log10cfu is more than 6 in series [16], less than 5 in the series with Actinomyces naeslundii [17], more than 5 in the series on Actinomyces naeslundii [18] and more than 6 in series [19]. Further, the outcome (in the series on Actinomyces naeslundii [1]; in the series on Enterococcus faecalis [3]; with Streptococcus mutans [4]; with Enterococcus faecalis [5]; in [8]; in series [9]) was Active. Moreover, the Stability result in series [6] is given as “Stable”; in series [7] it was “Unstable”.

As to `C[N+](C)(CCO)CC1=Cc2cccc3cccc(c23)C1=O.[Cl-]`, the log10cfu is given as more than 6 in the series on Streptococcus mutans [10]; less than 1 in the series with Streptococcus mutans [11]; less than 1 in series [12]; less than 1 in the series on Streptococcus mutans [13]; less than 3 in series [14]; more than 6 in the series with Streptococcus mutans [15]. Moreover, the log10cfu was less than 3 in series [16], less than 3 with Actinomyces naeslundii [17], more than 5 in the series on Actinomyces naeslundii [18] and less than 3 in [19]. Further, the Activity entry in the series on Enterococcus faecalis [2] is on record as “Non-toxic”.

For the origin of these results see ChEMBL document CHEMBL3297702, “Improving photodynamic inactivation of bacteria in dentistry: highly effective and fast killing of oral key pathogens with novel tooth-colored type-II photosensitizers” (J Med Chem, 2014).
